KCNQ1 inh: human KCNQ1 channel inhibition | hit rate 1.3% among 310,000 | CHO-K1 KCNQ1, FluxOR thallium flux fluorescence; active compounds read high | B-score at 10 µM | P51787;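 active = compounds whose thallium flux B-score, printed positive for inhibition, exceeds three library SD while starting fluorescence stays within three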;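 note: channel opened by potassium depolarization with thallium stimulus after 20 min compound exposure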
KCNQ1 pot: potentiates or activates the human KCNQ1 potassium channel | P51787 | CHO-K1 KCNQ1, thallium flux FluxOR fluorescence; active compounds read high | B-score at 10 µM | hit rate 0.35% among 310,000 | AID 2648;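 active = fluorescence ratio B-score, a plate-corrected score, at least three library SD, with initial intensity B-score within 5 SD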
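Assay system: CHO-K1 cells stably expressing KCNQ1; Medium: assay buffer with matched DMSO; Also added: K+/Tl+ depolarizing stimulus; Dosing: single dose; Timing: dye 90 min, compound 20 min, room temperature; Measured by: kinetic FluxOR thallium fluorescence, 10-s 1-Hz baseline, 110-s post-stimulus read; Read-out: peak-minus-minimum fluorescence over initial fluorescence, negative-control normalized, B-scored.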
hERG rescue: compounds protecting human hERG from proarrhythmic drug block. Q12809. CHO-hERG, FluxOR thallium flux, dofetilide IC70 present. activation (rescue from dofetilide block), less the hit threshold, % at 10 µM. hit rate 0.51% among 310,000. AID 1511;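 active = activation above the mean of controls blocked by dofetilide plus 5 SD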;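 note: thallium influx through hERG after potassium depolarization seen as dye fluorescence rise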
Target sequence (Q12809 whole entry, looked up): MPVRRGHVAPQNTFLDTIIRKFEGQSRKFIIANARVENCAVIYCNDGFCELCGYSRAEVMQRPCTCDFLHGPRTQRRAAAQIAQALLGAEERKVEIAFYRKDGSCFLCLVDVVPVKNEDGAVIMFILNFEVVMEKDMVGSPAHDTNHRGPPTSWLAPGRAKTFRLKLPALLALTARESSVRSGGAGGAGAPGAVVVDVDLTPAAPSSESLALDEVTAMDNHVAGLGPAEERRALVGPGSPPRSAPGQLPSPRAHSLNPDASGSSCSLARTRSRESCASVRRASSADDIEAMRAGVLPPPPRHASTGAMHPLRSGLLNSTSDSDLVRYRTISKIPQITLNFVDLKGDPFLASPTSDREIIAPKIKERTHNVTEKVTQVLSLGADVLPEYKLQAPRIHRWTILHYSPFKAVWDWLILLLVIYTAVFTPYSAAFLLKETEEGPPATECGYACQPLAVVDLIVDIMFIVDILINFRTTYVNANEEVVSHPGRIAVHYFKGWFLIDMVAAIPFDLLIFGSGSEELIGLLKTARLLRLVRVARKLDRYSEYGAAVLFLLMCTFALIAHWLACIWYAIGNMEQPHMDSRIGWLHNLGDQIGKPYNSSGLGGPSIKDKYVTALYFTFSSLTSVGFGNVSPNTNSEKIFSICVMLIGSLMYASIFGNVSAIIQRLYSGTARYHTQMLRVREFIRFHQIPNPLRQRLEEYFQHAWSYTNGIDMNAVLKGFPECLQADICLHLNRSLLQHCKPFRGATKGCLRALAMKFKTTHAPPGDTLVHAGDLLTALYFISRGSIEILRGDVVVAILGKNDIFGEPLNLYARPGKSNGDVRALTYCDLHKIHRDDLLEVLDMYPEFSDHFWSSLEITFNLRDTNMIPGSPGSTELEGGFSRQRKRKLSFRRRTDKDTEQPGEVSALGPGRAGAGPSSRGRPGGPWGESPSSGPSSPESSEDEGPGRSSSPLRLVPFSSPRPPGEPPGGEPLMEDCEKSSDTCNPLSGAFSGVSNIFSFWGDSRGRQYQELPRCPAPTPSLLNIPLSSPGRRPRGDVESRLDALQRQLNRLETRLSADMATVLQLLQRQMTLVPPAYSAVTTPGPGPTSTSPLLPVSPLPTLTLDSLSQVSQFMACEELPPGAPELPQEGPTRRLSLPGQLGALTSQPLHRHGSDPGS
KCNK3 inh: human KCNK3 channel inhibition, primary screen | O14649 | CHO-KCNK3 thallium flux, FluxOR fluorescence; active compounds read low | B-score at 10 µM | hit rate 0.84% among 340,000 | AID 602410;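 active = B-score under library mean minus 4 SD, starting fluorescence ratio at most library mean plus 5 SD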;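 note: more negative B-score means stronger inhibition of thallium flux through KCNK3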
KCNK9 block: inhibitors of human KCNK9 two-pore domain potassium channel | HEK293 KCNK9, FluxOR thallium flux fluorescence; active compounds read low | Q9NPC2 | B-score at 10 µM | hit rate 1.2% among 310,000;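 active = ratio B-score over 3 SD below the library mean, with starting fluorescence within 5 SD of its mean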;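 note: negative B-score means less thallium flux so channel inhibition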
* hit, by the source's call; i = inactive; · = no result shown. Shown are actives, neighbours in structure and some others; about 3.1% of the full set was active somewhere.

SMILES	KCNQ1 inh	KCNQ1 pot	hERG rescue	KCNK3 inh	KCNK9 block
O=C(O)C1CCCCN1C(=O)c1ccc(S(=O)(=O)N2CCCCCC2)cc1 (stereo unspecified)	·	·	·	i	·
CSc1ccccc1NC(=S)N/N=C/c1cccn1Cc1cccc(C)c1	i	i	-17.9	i	-6.62*
CCn1c2ccccc2c2cc(N=C3SC(CC(=O)Nc4ccccc4OC)C(=O)N3CCOC)ccc21 (stereo unspecified)	i	i	-3.7	i	-7.12*
COc1ccc(C(=O)NCCCCCCNC(=O)c2ccc(OC)cc2)cc1	i	i	-11.3	i	i
Cn1ccc(NC(=O)Nc2cccc([N+](=O)[O-])c2)n1	6*	i	-12.4	i	i
CCn1c(=S)sc2c(=O)n(CC(=O)Nc3cc(OC)ccc3OC)c(C)nc21	i	i	-7.5	i	i
COc1nc(Nc2ccc([N+](=O)[O-])cc2)nc(NC2CCCCC2)n1	i	i	-7.3	i	-7.14*
O=C(NC(=S)Nc1cccnc1)c1ccccc1	i	i	-11.7	i	i
O=C(CNC(=O)C12CC3CC(CC(C3)C1)C2)OCc1cc(=O)n2cc(Br)ccc2n1	i	i	6.1*	i	i
CC(C)=CCC12Oc3cc(O)ccc3C1(O)Oc1cc(O)c([C@H]3C=C(C)CC(c4ccc(O)cc4O)[C@H]3C(=O)c3ccc(O)cc3O)c(O)c1C2=O (stereo partly specified)	i	i	-4.2	·	i
Cc1ccc(-c2csc(NC(=S)NC(=O)c3ccco3)n2)cc1	i	28*	-5.1	i	i
COc1ccccc1N1C(=O)S/C(=C\c2ccc(C)s2)C1=O	i	i	4.8*	i	i
COc1ccc(-c2nc(-c3cccs3)c(-c3cccs3)[nH]2)cc1OC	7*	i	-12.4	i	i
COC(=O)c1cc(NC(=O)N2c3ccccc3Sc3ccccc32)cc(C(=O)OC)c1	i	i	-4.4	-9.86*	-6.79*
CC(=O)Oc1ccc(C(=O)Nc2cccc(C(=O)c3ccc(C)c(C)c3)c2)cc1	6*	i	-7.0	i	i
C(=C\c1ccccc1)/CSc1nnc(-c2ccccc2)n1Cc1ccco1	i	i	-10.7	i	i
CC(/C=C1\SC(=S)N(NC(=O)c2ccc(C)cc2)C1=O)=C\c1ccccc1	i	i	-12.1	i	i
CCOc1ccccc1NC(=O)C(=O)CC(=O)c1cccc(OC)c1	i	16*	12.0*	i	i
CCn1c2ccccc2c2cc(N=C3SC(CC(=O)Nc4ccccc4OC)C(=O)N3C)ccc21 (stereo unspecified)	i	i	0.2	i	i
CCc1ccc(-n2cc(-c3ccc(F)cc3)[n+]3c2SCCC3)cc1	6*	i	-17.7	i	i
COc1ccc(Cl)cc1NC(=O)NC(C)C	i	i	-9.7	i	i
O=C1S/C(=C\c2ccc(O)c([N+](=O)[O-])c2)C(=O)N1c1ccccc1Cl	10*	i	-11.1	i	i
COc1ccccc1NC(=O)CCC(=O)OCC(=O)c1ccc(C)c([N+](=O)[O-])c1	i	i	-3.0	i	i
O=C(Nc1nc(-c2cccs2)cs1)c1cccc(S(=O)(=O)N2CCCCCC2)c1	i	i	-9.8	i	i
Cc1ccccc1NC(=S)NCCC(c1ccccc1)c1ccccc1	7*	i	-6.3	i	i
SMILES	KCNQ1 inh	KCNQ1 pot	hERG rescue	KCNK3 inh	KCNK9 block
O=C(NC(=S)Nc1nc(-c2ccc([N+](=O)[O-])cc2)cs1)c1ccco1	i	21*	15.2*	i	i
CC(C)NC(=O)c1cccc(Cn2cc(Cl)cn2)c1	i	i	-0.8	i	i
Cc1ccc(-c2csc(=Nc3cccnc3)n2CCCN2CCCC2=O)cc1C	i	i	-9.2	i	i
Cc1ccc(CC(C(=O)O)C(C)C(=O)Nc2ccc(F)cc2)cc1 (stereo unspecified)	i	i	-4.3	i	i
O=C(NC(=S)N1CCCCCC1)c1ccccc1	i	i	5.8*	i	i
O=C1NC[C@H](Cc2ccccc2)N(C[C@H]2CCCN2C[C@H](Cc2ccccc2)N2C[C@H](Cc3ccccc3)N(CC3CCCCCC3)C(=O)C2=O)C1=O	·	·	·	-8.96*	·
CCCCC1C(=O)N(c2ccccc2)N(c2ccc(O)cc2)C1=O (stereo unspecified)	·	·	·	-10.3*	·
C/C(=C\C(=O)c1ccncc1)Nc1ccccc1O	i	i	5.7*	i	i
Cc1occc1C(=O)N1CCCC(N2CCN(c3ccccc3F)CC2)C1 (stereo unspecified)	i	i	-7.1	i	i
CSc1ccccc1C(=O)OCC(=O)Nc1cccnc1Cl	·	·	·	i	·
O=C(NC(=S)Nc1cccnc1)c1cc2ccccc2o1	i	23*	14.9*	i	i
COc1cc(/C=C2/C(=O)NN(c3ccccc3)C2=O)cc(Br)c1O	i	i	6.8*	i	i
Cc1nc(-c2ccc(S(=O)(=O)Nc3ccc(Br)cc3Cl)s2)cs1	i	i	-12.6	i	i
COc1ccc(OC)c(NC(=O)CCCN2C(=S)NC(C)(C)CC2C)c1 (stereo unspecified)	i	i	-2.4	i	i
c1ccc(OCc2noc(CN3CC[C@@H]4CCCC[C@H]4C3)n2)cc1	i	i	-10.2	i	i
Cc1nn(C(C)C(=O)N/N=C/c2ccc(N(C)C)cc2)c(C)c1[N+](=O)[O-] (stereo unspecified)	i	i	0.3	i	-7.86*
COc1ccc(C(=O)N/C(=C\c2cccc3ccccc23)C(=O)N2CCN(C)CC2)cc1OC	i	i	9.7*	i	i
Cc1ccc(CSc2nc3ccccc3c(=O)n2CCCC(=O)NCc2ccco2)cc1	i	i	-5.0	i	i
CCOc1ccc(Nc2cc(=O)[nH]c(=O)[nH]2)cc1	i	i	-9.5	i	i
O=[N+]([O-])c1ccc(-c2nc3ccc([N+](=O)[O-])cc3[nH]2)cc1	i	i	-6.1	i	i
CCC1Oc2ccccc2N(CC(=O)NCCN2C(C)CCCC2C)C1=O (stereo unspecified)	i	i	7.2*	i	i
O=C(CCSc1nnc(-c2ccccc2)o1)N1CCOCC1	i	i	-2.9	i	i
COc1cc(C2Nc3ccccc3C(=O)N2c2ccccc2)ccc1O (stereo unspecified)	i	i	-2.6	i	i
COCCn1c(SCC(=O)Nc2cc(C)on2)nc2cc(Cl)ccc2c1=O	·	·	·	i	·
CC(C)(C)C(=O)c1no[n+]([O-])c1/C(=N/O)C(C)(C)C	6*	i	-10.2	i	i
O=C(NN=C1c2ccccc2-c2ccccc21)c1cccc(Br)c1	i	18*	46.1*	i	i

Bioassay records deposited in PubChem BioAssay by Johns Hopkins Ion Channel Center.
